Holding throughout (assay type): in vitro ADME
In data set [1] the target is T1, CYP1A2 (Homo sapiens, UniProt P05177).
T1 sequence (P05177 2-516 limits assumed): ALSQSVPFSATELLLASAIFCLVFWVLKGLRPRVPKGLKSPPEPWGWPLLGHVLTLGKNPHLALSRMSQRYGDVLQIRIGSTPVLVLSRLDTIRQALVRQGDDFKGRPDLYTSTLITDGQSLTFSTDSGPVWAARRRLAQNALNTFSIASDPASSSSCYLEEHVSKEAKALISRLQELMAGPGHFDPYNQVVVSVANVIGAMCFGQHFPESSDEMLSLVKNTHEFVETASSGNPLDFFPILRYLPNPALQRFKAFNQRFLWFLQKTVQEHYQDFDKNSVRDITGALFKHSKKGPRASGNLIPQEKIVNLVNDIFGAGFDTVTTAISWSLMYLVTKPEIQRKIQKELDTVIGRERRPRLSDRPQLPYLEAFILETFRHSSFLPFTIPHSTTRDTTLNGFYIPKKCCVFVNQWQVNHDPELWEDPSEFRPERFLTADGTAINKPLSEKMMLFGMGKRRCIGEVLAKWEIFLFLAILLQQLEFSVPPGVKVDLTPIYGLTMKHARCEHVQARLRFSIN
The experiment in a line: C152 metabolism.

For data set [2], the target named is T2, CYP3A5 (Homo sapiens, UniProt P20815). The experiment in a line: C152 metabolism. As to conditions: for Specific rate: CYP3A5. The gist of the method: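 Human P450s in Supersomes that co-express human CPR and cytochrome b5. Reaction in 0.1 M Na-HEPES pH 7.4 with 60 mM KCl, stirred at 30 °C. C152 0.1–30 μM added from acetone stock; 200 μM NADPH starts it. Fluorescence rise read at 500 nm (isosbestic, mono-demethylation step). Rate is the linear slope over 3–5 min, scaled by the C151–C152 fluorescence difference. Michaelis–Menten or Hill fit, Vmax per P450, 2–6 runs; rate at 30 μM computed from fit.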

Data set [3] addresses CYP3A4 (Homo sapiens, UniProt P08684). The experiment in a line: Projected involvement in C152 metabolism in HLM. The method, boiled down:
(§1)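 Calculated values, no new incubations. Each of seven C152-metabolizing P450s has a fractional content in the pooled HLM P450 pool (LC-MS/MS MRM). That fraction is multiplied by its Supersome Vmax (saturation) or by its rate at 30 μM C152 from Hill or Michaelis–Menten parameters. Expected participation (% TNR) is each normalized rate divided by the sum of all seven.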

Data set [4] addresses T2, CYP3A5. The data set can be described thus: Projected involvement in C152 metabolism in HLM. The gist of the method: as §1
Setting [5] is: at saturation of all P450 species.

Values joined by “and” are separate entries in the source; they are usually repeats but may differ in a detail not shown here. Equal entries are not always repeated.

CYP3A4, sequence (P08684 2-503 limits assumed): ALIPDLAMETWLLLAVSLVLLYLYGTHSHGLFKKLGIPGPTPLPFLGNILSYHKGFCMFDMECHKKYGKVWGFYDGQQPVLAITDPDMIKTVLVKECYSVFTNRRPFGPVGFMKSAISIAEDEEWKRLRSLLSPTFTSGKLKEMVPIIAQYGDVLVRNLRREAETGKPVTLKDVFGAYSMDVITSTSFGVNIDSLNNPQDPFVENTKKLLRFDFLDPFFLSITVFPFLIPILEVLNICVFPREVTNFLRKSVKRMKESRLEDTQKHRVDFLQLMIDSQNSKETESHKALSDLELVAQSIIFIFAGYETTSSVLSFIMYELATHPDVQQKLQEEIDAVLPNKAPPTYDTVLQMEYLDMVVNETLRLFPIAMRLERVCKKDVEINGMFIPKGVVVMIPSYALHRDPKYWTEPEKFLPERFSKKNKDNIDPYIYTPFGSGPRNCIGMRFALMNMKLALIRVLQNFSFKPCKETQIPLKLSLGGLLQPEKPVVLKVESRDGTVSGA
T2 sequence (P20815 whole entry): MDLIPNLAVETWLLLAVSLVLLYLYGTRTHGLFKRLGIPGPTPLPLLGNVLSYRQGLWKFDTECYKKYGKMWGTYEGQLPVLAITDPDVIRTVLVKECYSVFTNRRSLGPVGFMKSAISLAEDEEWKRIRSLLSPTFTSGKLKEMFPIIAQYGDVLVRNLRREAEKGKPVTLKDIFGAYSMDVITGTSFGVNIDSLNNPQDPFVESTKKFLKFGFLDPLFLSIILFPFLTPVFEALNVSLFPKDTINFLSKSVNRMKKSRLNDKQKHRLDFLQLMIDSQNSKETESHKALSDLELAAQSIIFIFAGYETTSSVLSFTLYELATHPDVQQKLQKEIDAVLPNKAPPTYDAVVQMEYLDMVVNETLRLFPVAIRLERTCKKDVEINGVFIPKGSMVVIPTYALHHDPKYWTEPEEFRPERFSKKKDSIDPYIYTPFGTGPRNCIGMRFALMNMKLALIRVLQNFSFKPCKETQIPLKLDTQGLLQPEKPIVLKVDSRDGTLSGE

For the molecule `CN(C)c1ccc2c(C(F)(F)F)cc(=O)oc2c1` [C152, 7-Dimethylamino-4-trifluromethylcoumarin], the Specific rate was 4.5 min⁻¹ in data set [1] (CYP1A2, at 30 μM C152, calculated from fit parameters); 5.0 min⁻¹ in data set [1] (CYP1A2, at saturation (Vmax in Supersomes)); 9.5 min⁻¹ in data set [2] (at 30 μM C152, calculated from fit parameters); 15.3 min⁻¹ in data set [2] (at saturation (Vmax in Supersomes)). Besides, the “C151 formed (both methods: LC-MS/MS and scanning fluorimetry)” value in data set [1] (CYP1A2, fraction in total rate of C152 metabolism) is 20–25%. The “Vmax (C152 metabolism, fluorimetric assay)” value stood at 5.0 ± 1.1 min⁻¹ in data set [1] (SS(1A2), mol C152 per mol P450 per min) and 15 ± 4 min⁻¹ in data set [2] (SS(3A5), mol C152 per mol P450 per min). Besides, the “Fraction of C151 formed, Fluorimetry” value in data set [1] (SS(1A2), scanning fluorimetry with PCA) was 26±7%. Further, the Km in data set [1] (read-out: KM or S50 (C152 metabolism, fluorimetric assay), SS(1A2), Michaelis-Menten fit, 30 °C, pH 7.4) was determined as 2.9 ± 1.7 µM; in data set [2] (read-out: KM or S50 (C152 metabolism, fluorimetric assay), SS(3A5), Michaelis-Menten fit, 30 °C, pH 7.4) it was 19 ± 9 µM. Further, the Normalized rate in data set [3] (at 30 μM C152) came to 10.3 min⁻¹; in data set [3] (setting [5]) it was 10.8 min⁻¹; in data set [4] (at 30 μM C152) it was 0.074 min⁻¹; in data set [4] (setting [5]), 0.120 min⁻¹. For the same molecule, the Expected participation in data set [3] (at 30 μM C152, % TNR) was 84% and 84.75%; in data set [4] (at 30 μM C152, % TNR), 0.61%; in data set [4] (at saturation of all P450 species, % TNR), 0.91%.

The values are drawn from paper PMC7740640 (Xenobiotica; the fate of foreign compounds in biological …, 2020).
